Published values pooled from the literature.
Protocols differ between the studies behind these lines.
Target: Serine/threonine-protein kinase D3 (PRKD3, Homo sapiens, UniProt O94806)
One construct used (O94806 1-890): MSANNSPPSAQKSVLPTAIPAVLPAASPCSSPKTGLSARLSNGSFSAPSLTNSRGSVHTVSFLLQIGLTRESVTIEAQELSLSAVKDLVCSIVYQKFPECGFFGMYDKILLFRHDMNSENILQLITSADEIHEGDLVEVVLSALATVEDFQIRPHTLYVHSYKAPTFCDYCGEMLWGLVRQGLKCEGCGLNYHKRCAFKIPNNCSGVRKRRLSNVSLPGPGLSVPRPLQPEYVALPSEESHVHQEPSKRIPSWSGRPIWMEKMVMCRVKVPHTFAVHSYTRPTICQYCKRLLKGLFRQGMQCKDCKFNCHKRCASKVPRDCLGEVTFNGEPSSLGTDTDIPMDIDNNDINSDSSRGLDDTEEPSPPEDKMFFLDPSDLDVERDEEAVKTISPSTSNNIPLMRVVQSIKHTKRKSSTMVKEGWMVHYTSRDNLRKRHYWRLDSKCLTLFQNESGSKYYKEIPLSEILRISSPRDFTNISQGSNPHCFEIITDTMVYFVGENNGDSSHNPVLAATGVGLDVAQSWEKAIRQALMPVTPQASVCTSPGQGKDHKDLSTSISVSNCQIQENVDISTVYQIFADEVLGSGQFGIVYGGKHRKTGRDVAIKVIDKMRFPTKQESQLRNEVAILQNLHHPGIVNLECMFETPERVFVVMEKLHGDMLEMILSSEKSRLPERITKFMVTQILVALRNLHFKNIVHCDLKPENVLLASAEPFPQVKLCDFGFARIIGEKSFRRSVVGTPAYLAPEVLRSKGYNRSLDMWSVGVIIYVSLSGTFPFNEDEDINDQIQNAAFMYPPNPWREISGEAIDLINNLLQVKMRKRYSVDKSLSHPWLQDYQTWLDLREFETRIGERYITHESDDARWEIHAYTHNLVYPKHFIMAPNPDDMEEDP

COc1cc(Nc2ncc(F)c(Nc3ccc4c(n3)NC(=O)C(C)(C)O4)n2)cc(OC)c1OC  inhibition (binding; 10 µM): 0%
Cn1cc(-c2cc(F)cc(N3CCn4c(cc5c4CCCC5)C3=O)c2CO)cc(Nc2ccc(N3CCN(C4COC4)CC3)cn2)c1=O  inhibition (enzyme activity, inhibitor; 0.1 µM): 11%
O=c1[nH]c2ccccc2n1C1CCN(Cc2ccc(-c3[nH]c4cc5ncnc5cc4nc3-c3ccccc3)cc2)CC1  remaining signal (cell-free assay; 0.5 µM): 99.5%
Nc1ncc(-c2nc(N3CCOCC3)nc(N3CCOCC3)n2)c(C(F)F)n1  remaining binding (binding, competition with immobilised ligand; 10 µM): 67%
N#CC1(c2ccccn2)CCN(Cc2cc(C(=O)O)c(=O)n3ccccc23)CC1  remaining binding (cell-free assay, competition with immobilised ligand; 1 µM): 98%
COc1ncccc1-c1cnn2ccc(N3CCN(C(=O)OC(C)C)CC3)nc12  remaining binding (binding, competition with immobilised ligand; 1 µM): 100%
Cc1nn(C)cc1-c1nc2c(N3CCN(Cc4ccc(Cl)cc4)CC3)c(Cl)cnc2[nH]1  remaining binding (binding, competition with immobilised ligand; 1 µM): 100%
CC(C)(C)c1cc(C=C(C#N)C#N)cc(Br)c1O  remaining activity (enzyme activity, inhibitor; 0.5 µM): 92.7%
Cn1cncc1[C@](O)(COc1ccc(C#N)cc1-c1ccc(OC(F)(F)F)cc1)c1ccc(C#N)cc1  remaining binding (cell-free assay, competition with immobilised ligand; 1 µM): 100%
